Data reported in article PMC4472004 (Molecular cancer therapeutics, 2014).

What was measured:
[1] = molecular target: PSMA receptor on PC3pip cells (Homo sapiens, UniProt Q04609); assay: Competitive binding assay
Method in brief: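 PC3pip cells (PSMA-transduced PC3; RPMI-1640 with 2 mmol/L L-glutamine and 10% FBS, 37°C, 5% CO2), 5 × 10^5 per tube, incubated 1 h at 37°C with varying test compound concentrations plus 12 nmol/L [3H]-methyl-cysteine urea PSMA radioligand. Cells pelleted at 3,000 × g for 5 min at 4°C and washed 3× with cold PBS. Bound radioactivity by scintillation counting; IC50 from curve fitting.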

PC3pip tumors = assay: In vivo NIR imaging; design: species or system mice; conditions: coinjection; up to 1,000-fold excess of Cys-CO-Glu or PSMA-1; 100-fold excess of ZJ-MCC-Ahx-YYYG

PSMA receptor on PC3pip cells, sequence (Q04609 whole entry): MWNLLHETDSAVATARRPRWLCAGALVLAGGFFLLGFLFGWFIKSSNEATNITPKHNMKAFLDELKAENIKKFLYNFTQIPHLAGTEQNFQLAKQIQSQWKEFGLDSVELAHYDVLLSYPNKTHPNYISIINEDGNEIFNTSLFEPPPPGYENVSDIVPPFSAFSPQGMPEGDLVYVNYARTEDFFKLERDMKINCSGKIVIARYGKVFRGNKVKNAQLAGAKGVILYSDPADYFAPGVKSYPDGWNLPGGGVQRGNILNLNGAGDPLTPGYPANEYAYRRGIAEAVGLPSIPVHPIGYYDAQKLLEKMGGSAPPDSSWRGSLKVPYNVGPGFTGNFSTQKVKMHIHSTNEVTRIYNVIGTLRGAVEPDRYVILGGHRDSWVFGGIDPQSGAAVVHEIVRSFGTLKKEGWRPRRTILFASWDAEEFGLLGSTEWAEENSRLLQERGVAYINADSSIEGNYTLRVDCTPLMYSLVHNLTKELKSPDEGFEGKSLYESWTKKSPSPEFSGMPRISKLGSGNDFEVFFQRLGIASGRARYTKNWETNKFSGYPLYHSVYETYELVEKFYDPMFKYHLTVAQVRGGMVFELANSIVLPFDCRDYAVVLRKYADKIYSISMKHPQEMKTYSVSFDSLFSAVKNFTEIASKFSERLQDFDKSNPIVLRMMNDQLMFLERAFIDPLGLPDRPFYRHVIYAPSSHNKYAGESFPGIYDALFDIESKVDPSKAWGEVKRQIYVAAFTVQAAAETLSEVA

Molecule | IC50 [1] [nM] | effectiveness as in vivo competitor of the PSMA-1–NIR probes (PC3pip tumors) | binding affinity better than the parent ligand Cys-CO-Glu ([1]; ratio of IC50 values) [fold]
NCCCC[C@H](NC(=O)N[C@@H](CCC(=O)O)C(=O)O)C(=O)O [Cys-CO-Glu, (S)-2-(3-((S)-5-amino-1-carboxypentyl)ureido)pentanedioic acid] | 9.93 ± 0.07 | unable to achieve effective competition | –
Glu-CO-Glu'-Amc-Ahx-Glu-Glu-Glu-Lys-NH2 [PSMA-1] | – | unable to achieve effective competition | 4.3
